SMILES strings stand for the structures. The source made the active and inactive calls. No cut-off for these calls is given here.

For this assay, the target named is T1, Activin receptor type-1 (Homo sapiens) (UniProt Q04771).
T1 sequence (whole entry): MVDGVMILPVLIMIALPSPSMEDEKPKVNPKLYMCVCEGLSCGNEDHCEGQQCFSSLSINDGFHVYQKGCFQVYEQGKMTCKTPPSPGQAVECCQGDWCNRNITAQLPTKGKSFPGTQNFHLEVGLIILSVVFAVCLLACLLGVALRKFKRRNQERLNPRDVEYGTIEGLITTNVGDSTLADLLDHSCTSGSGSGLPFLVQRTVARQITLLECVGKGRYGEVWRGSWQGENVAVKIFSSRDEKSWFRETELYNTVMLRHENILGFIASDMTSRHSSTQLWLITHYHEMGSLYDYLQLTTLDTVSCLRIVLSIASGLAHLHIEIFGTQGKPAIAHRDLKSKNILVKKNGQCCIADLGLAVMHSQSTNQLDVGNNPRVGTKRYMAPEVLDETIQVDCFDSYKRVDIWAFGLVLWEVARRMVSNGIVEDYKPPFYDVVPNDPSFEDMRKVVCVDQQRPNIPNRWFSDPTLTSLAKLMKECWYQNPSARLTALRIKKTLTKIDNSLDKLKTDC
In words: Inhibition of ACVR1 (unknown origin) by LanthaScreen TR-FRET assay. A digest of the protocol: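 Outsourced SelectScreen profiling using a LanthaScreen TR-FRET binding format, in which a tight-binding tracer is displaced from the kinase.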

In the case of `COc1cnc(Nc2cccc(S(N)(=O)=O)c2)nc1N1CCN(c2ccccc2)C(=O)C1`, the inhibition entry is “inactive”.

These data come from ChEMBL document CHEMBL5316332 (J Med Chem, 2023).
